Screens (PubChem BioAssay)
Compounds with a hit are over-represented: about 3.7% of the library has one in this group of screens.
FXN GAA850 act = activators of GAA850 frataxin (FXN) promoter. activation, % at 6 µM. AID 540364. actives 0.56% (n = 360,000). HEK293 lucGAA850 FXN promoter luciferase reporter, 24 h; percent of 10 µM SAHA response;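 active = activation above the average of all compounds screened plus 3 SD, cutoff fixed separately per campaign, cut at about 7.5% in these data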;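 note: 0% = DMSO wells and 100% = 10 µM SAHA wells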
SR-BI HDL uptake = inhibitors of mouse SR-BI mediated HDL lipid uptake; Q61009; ldlA[mSR-BI] CHO cells, DiI-HDL uptake fluorescence, 3 h; inhibition, % at 12.5 µM; actives 0.96% (n = 320,000); AID 488896;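 active = mean replicate inhibition of at least 70% and a set share of replicates each scoring 70 or more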;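 note: 0% = median of neutral control wells and 100% = median of positive control wells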
SR-BI uptake up = activators of SR-BI mediated HDL lipid uptake | CHO ldlA[mSR-BI] cells, DiI-HDL uptake fluorescence, 3 h; 100 = double the neutral-control signal | actives 0.096% (n = 320,000) | activation, % at 12.5 µM;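 active = mean replicate activation of at least 60% and every replicate at or above 60%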;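 note: 0% = median plate neutral-control signal and 100% = twice that signal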
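Material: SR-BI-overexpressing, LDLR-lacking CHO cells | Dosing: Single compound concentration, delivered by pin transfer | Probe or stimulus: Labelled HDL, 10 µg/mL | Signal: Bottom-read cell fluorescence after medium removal, ex 550/em 595 nm | Schedule: 3 h, 37 °C | Evaluation: HDL uptake via cellular fluorescence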
GASC-1 inh = human JMJD2C demethylase inhibition. inhibition, % at 2.35 µM. Q9H3R0. GST-JMJD2C(1-420) H3K9me3 demethylation, DELFIA europium. actives 0.069% (n = 330,000);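 active = more than half of a compound's replicate wells show inhibition beyond 50%, single wells judged on their own value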;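 note: signal counts dimethyl H3K9 product captured on neutravidin plate; 0% = median of DMSO wells and 100% = 0.3 times that DMSO median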
Target sequence (Q9H3R0 1-420 limits assumed): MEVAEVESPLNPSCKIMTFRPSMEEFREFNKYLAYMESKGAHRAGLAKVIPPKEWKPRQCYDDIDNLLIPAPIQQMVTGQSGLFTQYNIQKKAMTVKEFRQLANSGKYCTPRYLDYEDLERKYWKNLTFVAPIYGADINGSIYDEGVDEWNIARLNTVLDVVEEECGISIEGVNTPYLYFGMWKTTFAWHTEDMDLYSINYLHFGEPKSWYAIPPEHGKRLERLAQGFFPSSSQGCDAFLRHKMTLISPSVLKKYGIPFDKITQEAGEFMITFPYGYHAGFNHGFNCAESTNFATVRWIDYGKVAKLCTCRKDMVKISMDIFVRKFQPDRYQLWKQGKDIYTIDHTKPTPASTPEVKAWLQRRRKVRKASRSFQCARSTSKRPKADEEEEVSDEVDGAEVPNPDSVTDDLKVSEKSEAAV
AHR act = activates the human aryl hydrocarbon receptor | P35869 | AHR-responsive luciferase reporter cells, luminescence | activation, % at 5 µM | actives 2.5% (n = 320,000) | AID 2796; in the data active = activation above about 47%;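 note: 0% = vehicle wells and 100% = reference agonist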
GAA30 FXN cntr = GAA30 FXN promoter activation counter-screen | shares compounds with FXN GAA850 act | HEK293 lucGAA30 FXN promoter luciferase, 24 h; DMSO = 0%, 5 µM ipriflavone = 100% | activation, % at 6 µM | actives 66% (n = 1,900);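 active = mean activation above the mean of solvent-only control wells plus 3 SD, cut at about 22% in these data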;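 note: counterscreen of GAA850 promoter hits where activity marks nonselective or luminescence artifacts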
FXN GAA850 conf = confirmation of GAA850 frataxin (FXN) promoter activators. actives 86% (n = 1,900). activation, % at 6 µM. shares compounds with FXN GAA850 act. HEK293 lucGAA850 FXN promoter luciferase reporter, 24 h; 100% = activation by SAHA;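 active = mean activation above a set limit taken from the primary screen, cut at about 8% in these data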;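 note: 0% = DMSO wells and 100% = 10 µM SAHA wells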
* marks the source's active call; other numbers are inactive results; · = not tested or not shown.

SMILES	FXN GAA850 act	SR-BI HDL uptake	SR-BI uptake up	GASC-1 inh	AHR act	GAA30 FXN cntr	FXN GAA850 conf
NC(=O)c1c(NC(=O)c2ccccc2Cl)sc2c1CCC2	4	26	-26	-2	35	·	·
COc1ccc(NS(=O)(=O)c2cc(NC(=O)CNC(=O)c3cccc(OC)c3)ccc2C)cc1	7.9*	-7	7	-2	7	32*	18*
CC(=O)N(C1CC(C)C(C#N)(C#N)C1(C#N)C#N)N(C)C (stereo not given)	9.9*	10	-10	-14	0	-99	-31
CC(C)(C)c1nc2cc(Cl)c([N+](=O)[O-])cc2o1	-1	-6	6	5	0	·	·
CCOc1cccc(Nc2cc3n(c(=O)n2)CCc2cc(OC)c(OC)cc2-3)c1	9.6*	14	-14	6	6	22	12*
C/C=C/CSc1nc2c(c(=O)[nH]c(=O)n2C)n1Cc1ccc(C)cc1	29*	-17	17	5	-1	13	17*
COc1c(/C=N/Nc2ccc([N+](=O)[O-])cc2[N+](=O)[O-])c(C)nn1-c1ccccc1	1	64	-64	12	0	·	·
NC(=S)Nc1nccc(-c2cccs2)n1	8.3*	17	-17	0	26	94*	37*
O=C(CCn1c(=S)oc2ccccc21)Nc1ccccc1Br	0	11	-11	9	-2	·	·
C=C1CC(Cn2cc(Br)c(=O)[nH]c2=O)(c2ccc(-c3ccccc3)cc2)OC1=O (stereo not given)	11*	18	-18	·	·	-62	52*
COc1ccc(OC)c2nc3c(C(=O)NCCN(C)C)cccc3nc12	15*	-13	13	·	·	3	79*
O=c1[nH]c(=O)n(C2OC(CO)C(O)C2O)cc1F (stereo not given)	19*	-18	18	·	·	7	78*
CCN1CCCC1CNC(=O)c1ccc2c(c1)NC(=O)/C(=C\c1ccc(OC)c(OC)c1)S2 (stereo not given)	7.7*	36	-36	-21	2	16	7
COc1nc(-c2ccccc2)ncc1S(=O)(=O)c1ccccc1	2	16	-16	-4	3	·	·
O=C(N/N=C/c1ccccn1)c1ccc(Cl)cc1	12*	-8	8	5	8	-77	-20
COc1ccccc1N(C)S(=O)(=O)c1ccc(Cl)c(C(=O)NCC2(N(C)C)CCCCC2)c1	12*	-32	32	3	1	25*	4
COc1ccc(C(C)(C)C)cc1NC(=O)c1[nH]c(C)c(C(C)=O)c1C	0	57	-57	-10	28	·	·
CCOc1ccc(Nc2ncnc3c2cnn3-c2ccccc2)cc1	13*	-10	10	15	-3	67*	21*
O=C(NCc1ccc2c(c1)OCO2)c1nc(S(=O)(=O)Cc2ccccc2)ncc1Cl	7.9*	-18	18	-15	2	38*	70*
Cc1c(-c2ccccc2)nc(-c2ccccc2)[nH]c1=O	3	-16	16	-2	24	·	·
COc1cc(C(=O)Nc2nc3ccccc3[nH]2)ccc1OC(F)F	9.6*	·	·	-14	1	86*	36*
CC[C@@]12C(=O)N(c3ccc(OC)cc3)C(=O)N1[C@H](c1ccc(Cl)cc1)[C@@H]1C(=O)N(C3CCCCC3)C(=O)[C@@H]12	10*	10	-10	-7	1	30*	7
Cc1ccsc1C(=O)OC(C)C(=O)Nc1ccc(Cl)cn1 (stereo not given)	-1	17	-17	10	0	·	·
Cc1ccc(NC(=O)CNC(=O)c2cccs2)nc1	1	-19	19	4	9	·	·
COc1cc2c(cc1OC)-c1cc(Nc3ccccc3Br)nc(=O)n1CC2	9.2*	7	-7	15	3	18	16*
SMILES	FXN GAA850 act	SR-BI HDL uptake	SR-BI uptake up	GASC-1 inh	AHR act	GAA30 FXN cntr	FXN GAA850 conf
CCOC(=O)c1[nH]c2ccc(OC)cc2c1NC(=O)c1ccccc1C(=O)O	8.0*	1	-1	0	1	28*	13*
O=C1[C@H]2[C@@H](c3ccc(Cl)cc3)N3C(=O)N(c4cccc(Cl)c4)C(=O)[C@@]3(Cc3ccc(Cl)cc3)[C@H]2C(=O)N1C1CCCCC1	9.6*	2	-2	-6	3	23*	10*
O=C(COc1ccccc1)Nc1ccccc1C(=O)NCc1ccco1	8.4*	20	-20	2	3	41*	16*
CCN1C(=O)/C(=C/c2cc(C)n(C)c2C)SC1=Nc1ccc(OC)cc1	9.9*	17	-17	-1	11	19	14*
O=C(CCc1ccccc1)NNC(=O)c1ccccc1C(=O)O	0	-16	16	24	3	·	·
COC(=O)[C@H]1C[C@H](C(=O)O)[C@@H](C)C1(C)C	2	-36	36	·	2	·	·
O=C(NNC(=O)C1C2CCC(C2)C1C(=O)O)c1cccc(Cl)c1 (stereo not given)	1	-21	21	-2	2	·	·
N#C/C(=C/c1ccco1)c1nc2ccccc2s1	7.7*	-18	18	1	30	142*	45*
CC(C)(C)c1ccc(NC(=O)c2ccccc2)c([N+](=O)[O-])c1	4	0	0	2	-2	·	·
O=C(Nc1ccccc1)c1ccc2ccccc2n1	3	8	-8	0	43	·	·
CCCCCCOc1ccc(/C(C)=N/NC2=NCCN2)cc1[N+](=O)[O-]	7.8*	4	-4	3	24	28*	17*
CC[C@@]12C(=O)N(c3cccc(F)c3)C(=O)N1[C@H](c1ccc(OC)cc1)[C@@H]1C(=O)N(C(C)(C)C)C(=O)[C@@H]12	11*	-14	14	1	-1	43*	18*
CCN(CC)C(=O)c1sc2nc(-c3ccc(OC)cc3)cn2c1C	9.8*	36	-36	1	1	125*	41*
CNc1ccc(C(=O)N2CCN(S(=O)(=O)c3ccc4c(c3)OCCCO4)CC2)cc1[N+](=O)[O-]	1	-15	15	-11	0	·	·
C/C(=N\NC(=O)COc1ccc(C(C)(C)C)cc1)c1cc2ccccc2o1	9.5*	19	-19	-2	44	105*	39*
CC[C@@]12C(=O)N(c3cccc(C)c3)C(=O)N1[C@H](c1ccc(OC)cc1)[C@@H]1C(=O)N(C(C)(C)C)C(=O)[C@@H]12	12*	-29	29	2	-3	29*	20*
COc1ccc(CNC(=O)c2noc(C)c2[N+](=O)[O-])cc1	-1	-11	11	4	2	·	·
Cc1ccnc(NC(=O)Cc2ccc(-c3ccccc3)cc2)c1	7.9*	12	-12	4	22	101*	46*
